According to ChEMBL document CHEMBL4680229, “Design, synthesis and bioactivity study of N-salicyloyl tryptamine derivatives as multifunctional agents for the treatment of neuroinflammation” (Eur J Med Chem, 2020):
The source made the active and inactive calls. No cut-off for these calls is given here.

How the values were obtained:
BV-2 [1] = assay: Antiinflammatory activity against LPS-induced mouse BV-2 cells assessed as decrease in COX2 protein expression after 24 hrs by Western blot analysis; type: functional, cell-based; conditions: BV-2, 24 h
Method in brief: (§1)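 BV2 cells in DMEM with 10% FBS; LPS 1 μg/mL plus compound at 10, 20 or 40 μM final for 24 h. Lysates in RIPA with 1 mM PMSF; 30 μg protein on 8% SDS-PAGE and blotted for iNOS and COX-2, GAPDH as reference; ECL detection and densitometry; at least three independent experiments.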

[2] = Half life in Sprague-Dawley rat at 50 mg/kg, ip up to 24 hrs by LC-MS analysis; type: ADME, organism-based; conditions: in vivo
Method in brief: (§2)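 Male Sprague-Dawley rats, six per group, single 50 mg/kg intraperitoneal dose; parameters derived by non-compartmental analysis using the linear trapezoidal method; mean ± SD, n = 6.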

BV-2 [3] = assay: Antiinflammatory activity against LPS-induced mouse BV-2 cells assessed as decrease in ROS production at 10 to 40 uM after 6 hrs by DCFH-DA fluorescence probe based flow cytometric analysis; type: functional, cell-based; conditions: dose 10-40 µM
Method in brief: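 BV2 cells with LPS 1 μg/mL and compound at 10, 20 or 40 μM for 6 h, then DCFH-DA 20 μM final for 30 min at 37 °C. Washed in cold PBS and read by flow cytometry, excitation 485 nm and emission 530 nm.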

Mus musculus [4] = assay: Antiinflammatory activity against LPS-induced hippocampal neuroinflammatory Kunming mouse model assessed as reduction in iba-1 level in hippocampus at 50 mg/kg, ip administered bid for 6 days by DAPI staining based microscopic method; type: functional, organism-based; conditions: time 6.0 day
Mus musculus [5] = assay: Antiinflammatory activity against LPS-induced hippocampal neuroinflammatory Kunming mouse model assessed as reduction in iba-1 level in hippocampus at 50 mg/kg, ip administered bid for 6 days by Western blot analysis; type: functional, organism-based; conditions: time 6.0 day
C6 [6] = assay: Inhibition of LPS-induced NO production in rat C6 cells incubated for 24 hrs by Griess reagent based assay; type: functional, cell-based; conditions: C6, 24 h
Method in brief: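 C6 cells at 5×10^5 cells/mL, LPS 10 μg/mL plus compound at 2.5–40 μM final for 24 h. Nitrite measured with Griess reagent at 540 nm against a NaNO2 standard; IC50 from three repeats.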

BV-2 [7] = assay: Antiinflammatory activity against LPS-induced mouse BV-2 cells assessed as decrease in COX2 protein expression at 40 uM after 24 hrs by Western blot analysis; type: functional, cell-based; method in brief: as §1
[8] = Inhibition of LPS-induced NO production in mouse BV-2 cells incubated for 24 hrs by Griess reagent based assay; type: functional, cell-based; conditions: BV-2, 24 h
Method in brief: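 BV2 cells at 5×10^5 cells/mL, LPS 1 μg/mL plus compound at 2.5–40 μM final for 24 h. Supernatant nitrite measured with Griess reagent for 15 min at room temperature in the dark, 540 nm, against a NaNO2 standard curve; IC50 from three repeats.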

C6 [9] = assay: Cytotoxicity against rat C6 cells assessed as reduction in cell viability after 24 hrs by MTT assay; type: cell-based; conditions: C6, 24 h
Method in brief: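 C6 or BV2 cells seeded at 1–5×10^5 per well; after 12 h exposed to 0, 6.25, 12.5, 25, 50 or 100 μM (final, DMSO <0.4%) for 24 h. MTT added for 4 h, dissolved in DMSO, read at 570 nm. IC50 as mean of three independent experiments run in triplicate.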

BV-2 [10] = assay: Inhibition of LPS-induced TNFalpha production in mouse BV-2 cells after 24 hrs by ELISA; type: functional, cell-based; conditions: dose 10-40 µM
Method in brief: (§3)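 BV2 cells at 5×10^5 cells/mL stimulated with LPS 1 μg/mL; compound at 10, 20 or 40 μM final for 24 h, DMSO in blanks. Supernatant TNF-α and IL-10 measured by sandwich ELISA and PGE2 by competitive ELISA, OD at 450 nm; at least three independent experiments.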

[11] = target: T1, Prostaglandin G/H synthase 2 (Mus musculus) (UniProt Q05769); assay: Inhibition of COX2 in LPS-induced mouse BV-2 cells assessed as reduction in PGE2 production after 24 hrs by ELISA; type: cell-based; method in brief: as §3
T1 sequence (whole entry): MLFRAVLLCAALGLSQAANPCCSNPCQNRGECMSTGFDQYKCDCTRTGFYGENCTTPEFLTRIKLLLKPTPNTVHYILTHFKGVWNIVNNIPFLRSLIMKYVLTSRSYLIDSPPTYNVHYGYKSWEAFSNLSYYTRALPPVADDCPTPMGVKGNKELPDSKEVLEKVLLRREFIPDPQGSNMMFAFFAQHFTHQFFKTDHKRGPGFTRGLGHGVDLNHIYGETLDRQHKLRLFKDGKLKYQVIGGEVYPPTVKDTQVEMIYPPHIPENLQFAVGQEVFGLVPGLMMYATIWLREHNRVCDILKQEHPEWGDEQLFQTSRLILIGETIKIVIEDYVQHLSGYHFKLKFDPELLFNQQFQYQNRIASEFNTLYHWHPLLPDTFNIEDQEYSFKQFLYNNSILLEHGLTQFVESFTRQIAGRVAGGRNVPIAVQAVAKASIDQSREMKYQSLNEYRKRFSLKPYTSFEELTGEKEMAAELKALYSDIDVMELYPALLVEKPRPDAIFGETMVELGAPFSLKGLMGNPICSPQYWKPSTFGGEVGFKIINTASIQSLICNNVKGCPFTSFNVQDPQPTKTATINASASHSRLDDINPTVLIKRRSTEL

[12] = Cmax in Sprague-Dawley rat at 50 mg/kg, ip up to 24 hrs by LC-MS analysis; type: ADME, organism-based; design: route intraperitoneal, dose 50 mg/kg, time <=24; conditions: in vivo; method in brief: as §2

| Compound | IC50 (BV-2 [1]) [µM] | half-life [2] [h] | Activity (BV-2 [3]) | Activity (Mus musculus [4]) | Activity (Mus musculus [5]) | IC50 (C6 [6]) [µM] | Activity (BV-2 [7]) | IC50 [8] [µM] | IC50 (C6 [9]) [µM] | inhibition (BV-2 [10]) | inhibition [11] | Cmax [12] [ng/mL] |
| --- | --- | --- | --- | --- | --- | --- | --- | --- | --- | --- | --- | --- |
| Cc1ccc(C(=O)NCCc2c[nH]c3ccccc23)c(O)c1 | > 40 | 13.9 | Active | Active | Active | 7.48 | inactive | 4.94 | > 100 | Dose-dependent effect | Dose-dependent effect | 2100 |
| O=C(NCCc1c[nH]c2ccc(O)cc12)c1ccccc1Nc1ccccc1 |  | 2.72 | Active |  |  | 6.73 | Active | 37.2 | > 100 |  | Dose-dependent effect | 6080 |
